Experimental data gathered from unrelated publications.
Compare with care: the assays were run in different laboratories.
Target: Myosin-IIIb (MYO3B, Homo sapiens, UniProt Q8WXR4)
One construct used (Q8WXR4 1-1341): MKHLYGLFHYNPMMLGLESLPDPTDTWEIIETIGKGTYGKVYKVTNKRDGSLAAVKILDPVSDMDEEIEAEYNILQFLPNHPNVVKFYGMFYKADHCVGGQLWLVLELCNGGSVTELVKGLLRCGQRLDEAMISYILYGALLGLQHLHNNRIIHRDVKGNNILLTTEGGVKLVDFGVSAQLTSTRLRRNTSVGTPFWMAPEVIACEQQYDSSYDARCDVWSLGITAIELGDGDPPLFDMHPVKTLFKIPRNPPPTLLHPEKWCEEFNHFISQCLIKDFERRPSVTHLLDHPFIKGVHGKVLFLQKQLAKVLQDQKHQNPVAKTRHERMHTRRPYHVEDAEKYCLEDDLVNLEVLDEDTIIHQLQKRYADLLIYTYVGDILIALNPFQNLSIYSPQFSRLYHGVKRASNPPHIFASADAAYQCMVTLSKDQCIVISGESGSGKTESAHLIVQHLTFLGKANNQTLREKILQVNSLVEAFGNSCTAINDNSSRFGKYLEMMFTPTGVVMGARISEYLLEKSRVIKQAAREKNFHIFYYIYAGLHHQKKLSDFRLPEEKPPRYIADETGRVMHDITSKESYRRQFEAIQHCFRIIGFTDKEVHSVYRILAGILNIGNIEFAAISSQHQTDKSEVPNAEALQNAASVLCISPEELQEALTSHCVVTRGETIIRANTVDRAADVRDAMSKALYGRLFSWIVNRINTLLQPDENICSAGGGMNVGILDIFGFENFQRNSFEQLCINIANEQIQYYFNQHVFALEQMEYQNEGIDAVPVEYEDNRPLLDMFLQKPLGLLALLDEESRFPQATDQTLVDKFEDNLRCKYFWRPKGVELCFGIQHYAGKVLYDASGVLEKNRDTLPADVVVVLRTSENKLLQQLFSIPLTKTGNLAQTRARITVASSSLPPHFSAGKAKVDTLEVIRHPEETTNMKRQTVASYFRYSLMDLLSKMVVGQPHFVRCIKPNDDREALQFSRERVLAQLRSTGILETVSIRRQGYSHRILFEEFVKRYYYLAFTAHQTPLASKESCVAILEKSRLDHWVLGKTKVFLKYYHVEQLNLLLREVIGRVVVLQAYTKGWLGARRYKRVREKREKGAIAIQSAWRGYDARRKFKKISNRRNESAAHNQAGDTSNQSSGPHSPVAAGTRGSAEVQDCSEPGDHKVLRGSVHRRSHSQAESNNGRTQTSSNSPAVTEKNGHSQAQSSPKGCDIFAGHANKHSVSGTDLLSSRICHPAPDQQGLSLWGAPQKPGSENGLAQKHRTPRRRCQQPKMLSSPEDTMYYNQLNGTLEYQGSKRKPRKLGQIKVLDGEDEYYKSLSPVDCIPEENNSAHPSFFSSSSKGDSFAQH

Compound | observed | action | technique | tested at | measurement | result
CCC(=N\O)/C(C)=C/c1ccc(F)cc1 | binding |  | competition with immobilised ligand | 1 µM | remaining binding | 100%
Cc1sc(C(=O)NC2COC2)cc1-n1cc(NC(=O)Nc2c(F)cccc2Cl)cn1 | enzyme activity | inhibitor |  | 10 µM | remaining activity | 73.5%
CC(C)(O)[C@H]1CC[C@H](Nc2ccc3ncc(-c4cccc(C(F)(F)F)c4)n3n2)CC1 | enzyme activity | inhibitor |  | 1 µM | remaining activity | 85.1%
O=C(Nc1cnn(-c2csc(C(=O)NC3COC3)c2)c1)Nc1ccccc1Cl | enzyme activity | inhibitor |  | 5 µM | remaining activity | 128%
Nc1ncnc2occ(-c3ccc(NC(=O)Nc4cc(C(F)(F)F)ccc4F)cc3)c12 | cell-free assay |  |  | 20 µM | remaining signal | 25%
CN1CC(Oc2cnc(C#N)cc2-c2ccn3nc(NC(=O)C4CC4)cc3c2)C1 | enzyme activity | inhibitor |  | 1 µM | inhibition | -2%
O=C(O)c1ccc2c3c1cccc3c(=O)n1c3ccccc3nc21 | enzyme activity | inhibitor |  | 0.5 µM | remaining activity | 96.7%
Cc1ccc(C(=O)Nc2ccc(CN3CCN(C)CC3)c(C(F)(F)F)c2)cc1C#Cc1cnc2cccnn12 | enzyme activity |  |  | 23.5 nM | remaining activity | 79%
COc1cc(Cl)c(C(=O)N[C@@H](CN[C@H]2CC[C@@H](N)CC2)Cc2ccc(C#N)cc2)cc1-c1ccc(CN[C@H](C)c2ccc(C)cc2)o1 | enzyme activity | inhibitor |  | 1 µM | remaining activity | 116%
CSc1cccnc1N1CCN(Cc2nc3ccccc3[nH]2)CC1 | binding |  | competition with immobilised ligand | 1 µM | remaining binding | 100%
C[S+]([O-])c1ccc(-c2nc(-c3ccncc3)c(-c3ccc(F)cc3)[nH]2)cc1 (centres unmarked) | cell-free assay |  |  | 0.5 µM | remaining signal | 104%
Cn1nc(C(=O)NCc2ccc(C(=O)O)cc2)cc1-c1ccc2[nH]ccc2c1 | binding |  | competition with immobilised ligand | 0.1 µM | remaining binding | 100%
CCN(CC)CCNC(=O)c1c(C)[nH]c(/C=C2\C(=O)Nc3ccc(Cl)cc32)c1C | enzyme activity | inhibitor |  | 0.5 µM | remaining activity | 41.3%
CN1CCN(C(=O)c2ccc3cc(CCNc4ccnc5ccc(C#N)cc45)ccc3c2)CC1 | binding |  | competition with immobilised ligand | 2 µM | inhibition | > 35%
